WT yeast gro inh: growth inhibition of WT yeast, mitochondrial fusion screen. 190,000 tested, 2.1% active. mitochondrial fusion phenotypic screen, WT strain. AID 1362. inhibition, % at 10 µM; in the data active = inhibition above about 58%; tested in S. cerevisiae
MEKK3 PB1 HTS: modulators (inhibitors or enhancers) of MEK5 binding to human MEKK3 PB1 domain | Q99759 | bead-based flow cytometry, Alexa488-MEK5 binding to MEKK3; actives lie on both sides; 0 = blocked by unlabeled MEK5, 100 = vehicle | binding response (% of control), % at 10 µM | 290,000 tested, 1.4% active;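 active = binding response more than 3 SD above or below the average of its plate-row segment, actives on both sides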;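 note: Alexa488 bead fluorescence after subtracting the streptavidin-only scavenger bead signal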
ABCB1 block: human ABCB1 inhibition, ABCG2 as counter-screen; 190,000 tested, 0.067% active; inhibition, % at 6.6 µM; CCRF-Adr cells, JC-1 efflux, flow cytometry; in the data active = inhibition above about 40%;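 note: higher value means more JC-1 retained so stronger ABCB1 efflux block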
Target sequence (P08183 whole entry, looked up): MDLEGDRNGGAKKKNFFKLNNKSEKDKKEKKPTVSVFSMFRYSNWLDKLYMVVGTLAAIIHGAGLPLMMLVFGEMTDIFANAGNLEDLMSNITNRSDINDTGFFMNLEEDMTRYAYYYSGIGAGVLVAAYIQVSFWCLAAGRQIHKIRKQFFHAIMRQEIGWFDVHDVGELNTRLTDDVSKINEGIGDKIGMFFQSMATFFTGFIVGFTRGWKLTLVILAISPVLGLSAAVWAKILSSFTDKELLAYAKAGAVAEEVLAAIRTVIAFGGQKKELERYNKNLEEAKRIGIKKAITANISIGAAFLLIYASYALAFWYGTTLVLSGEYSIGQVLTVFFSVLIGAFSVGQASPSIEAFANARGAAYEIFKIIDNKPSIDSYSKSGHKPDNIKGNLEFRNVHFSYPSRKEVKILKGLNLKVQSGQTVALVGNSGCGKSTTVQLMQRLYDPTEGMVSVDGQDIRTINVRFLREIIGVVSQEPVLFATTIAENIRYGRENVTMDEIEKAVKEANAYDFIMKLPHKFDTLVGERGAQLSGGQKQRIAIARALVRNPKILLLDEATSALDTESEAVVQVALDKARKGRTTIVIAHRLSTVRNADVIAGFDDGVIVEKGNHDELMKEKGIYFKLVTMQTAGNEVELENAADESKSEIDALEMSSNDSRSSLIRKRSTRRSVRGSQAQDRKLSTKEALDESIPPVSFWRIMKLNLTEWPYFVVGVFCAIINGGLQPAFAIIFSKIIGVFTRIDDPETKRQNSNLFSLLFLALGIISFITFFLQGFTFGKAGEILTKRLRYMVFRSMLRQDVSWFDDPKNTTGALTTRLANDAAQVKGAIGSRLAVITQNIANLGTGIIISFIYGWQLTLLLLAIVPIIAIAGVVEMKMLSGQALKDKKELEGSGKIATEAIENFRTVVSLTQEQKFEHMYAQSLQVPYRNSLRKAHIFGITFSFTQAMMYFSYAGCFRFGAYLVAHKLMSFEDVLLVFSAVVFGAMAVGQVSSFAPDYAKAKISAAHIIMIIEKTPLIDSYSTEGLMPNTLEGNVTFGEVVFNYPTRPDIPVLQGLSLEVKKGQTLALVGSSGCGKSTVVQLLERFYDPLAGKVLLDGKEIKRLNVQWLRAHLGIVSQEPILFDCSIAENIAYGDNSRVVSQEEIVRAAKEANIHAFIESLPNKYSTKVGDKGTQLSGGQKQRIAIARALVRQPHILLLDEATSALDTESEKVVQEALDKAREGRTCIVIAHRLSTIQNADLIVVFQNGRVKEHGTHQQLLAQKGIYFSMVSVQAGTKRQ
MEKK2mut PB1 HTS: signal of MEK5 binding to mutant human MEKK2 PB1 domain; AID 1530; bead flow cytometry, Alexa488-MEK5 binding to MEKK2 mutant; percent response, % at 10 µM; 290,000 tested, 0.35% active; in the data active = percent response above about 24%, passing the limit was not always enough
ABCG2 block: blocks JC-1 efflux by human ABCG2 transporter; AID 1325; inhibition, % at 6.6 µM; Q9UNQ0; 190,000 tested, 0.1% active; IgMXP3 cells, flow cytometry;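 active = inhibition above 80%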
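Incubation: cells with compound and JC-1, 10 min at 25 °C, rotating, no wash / Test system: IgMXP3 (ABCG2) plus far-red-tagged CCRF-Adr (ABCB1) cells / Compound dosing: one concentration, 6.6 µM final / Also added: JC-1 fluorescent substrate / Evaluation: efflux inhibition in percent versus controls / Detection: flow cytometry, 530 nm JC-1 signal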
MEKK2wt PB1 HTS: raises or lowers MEK5 binding to wildtype human MEKK2 PB1 domain. bead flow cytometry, Alexa488-MEK5 binding to MEKK2 WT; actives lie on both sides. binding response (% of control), % at 10 µM. Q9Y2U5. 290,000 tested, 1.1% active. AID 1531; in the data active = binding response below about 67% or above about 130%
ABCB1 single pt: confirmation of human ABCB1 transporter inhibitors, ABCG2 counter-screen. shares compounds with ABCG2 block. CCRF-Adr cells, JC-1 efflux, flow cytometry. inhibition, % at 6.6 µM. 270 tested, 7% active;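 active = inhibition of pump activity above 50%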
ABCG2 single pt: confirmation of human ABCG2 transporter inhibitors, ABCB1 counter-screen. AID 1453. shares compounds with ABCG2 block. inhibition, % at 6.6 µM. IgMXP3 cells, JC-1 efflux, flow cytometry. 270 tested, 6% active;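 active = inhibition above 50%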
IgMXP3 fluor: IgMXP3 autofluorescence flag for ABCG2 confirmation; shares compounds with ABCG2 block; IgMXP3 cells, compound autofluorescence 488/530 nm, flow; active compounds read high; fluorescence at 6.6 µM; 270 tested, 30% active;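 active = fluorescence in ABCG2-expressing cells above the plate's control-well mean plus 3 SD, cut at about 15 in these data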
CCRF-Adr fluor: counter-screen for ABCB1 inhibitors: compound fluorescence in CCRF-Adr cells | compound autofluorescence 488/530 nm, flow cytometry; active compounds read high | shares compounds with ABCG2 block | 270 tested, 30% active | fluorescence at 6.6 µM;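 active = fluorescence beyond the plate control mean plus 3 SD, with a fluorescence-to-maximum score over 2, cut at about 25 in these data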
Numbers stand for hits; . = inactive; / = no result shown. Sampled rows, rich in hits. Any-hit rate of the full collection: about 3.5%.

SMILES | WT yeast gro inh | MEKK3 PB1 HTS | ABCB1 block | MEKK2mut PB1 HTS | ABCG2 block | MEKK2wt PB1 HTS | ABCB1 single pt | ABCG2 single pt | IgMXP3 fluor | CCRF-Adr fluor
CCN(CC)P(=O)(Nc1cccc(C(F)(F)F)c1)c1ccc(N(C)C)cc1NC(=O)c1ccco1 (configuration not stated) | . | / | 56.0 | / | . | / | 61.7 | . | . | 36.6
COCCN1Cc2cccc(C(=O)Nc3c(C)cc(C)cc3C)c2C1=O | . | . | . | . | . | . | / | / | / | /
COc1ccc2cc(C(=O)OC(C)C)sc(=O)c2c1OC | . | . | . | . | 87 | . | . | 60 | . | .
Cc1ccc(N(CCCCN2C(=O)c3ccccc3C2=O)C(=O)c2ccc(Cl)s2)cc1 | . | . | . | . | . | . | . | . | . | .
C/C(=N\N(Cc1ccccc1)c1ccccc1)c1ccncc1 | . | . | . | . | . | . | / | / | / | /
Cn1c(=O)c(NCCO)c2c3c(cccc31)C(=O)c1ccccc1-2 | . | . | . | . | 84.1 | . | . | . | . | .
O=C(Cc1ccccc1)Nc1cc(Cl)ccc1Sc1ccccc1 | . | . | . | . | 89.0 | . | . | . | . | .
NC(=O)c1sc2nc(-c3cccs3)ccc2c1N | / | . | / | . | / | . | / | / | / | /
CCCNC(=S)Nc1cccc(C(F)(F)F)c1 | . | . | . | . | . | . | / | / | / | /
CCN(CCCNC(=O)CCc1nc(-c2ccc(C)cc2)no1)c1cccc(C)c1 | 64.0 | . | . | . | 82.8 | . | . | . | . | .
Clc1ccc(Cl)c(-c2ccc(/C=N/c3ncn[nH]3)o2)c1 | . | . | . | . | 83 | . | . | . | . | .
CCOc1nc(NCCO)nc(Nc2ccc([N+](=O)[O-])cc2)n1 | . | . | . | . | . | . | . | . | . | .
CCOC(=O)c1c(-c2ccc(C)cc2)csc1NC(=O)/C(C#N)=C/c1ccc(O)c(OC)c1 | . | . | 117 | . | 132 | . | . | . | 80 | 222
CCCCCCCCNC(=O)c1cccnc1SCC(=O)Nc1ccccc1OC | . | . | . | . | 92.5 | . | . | . | . | .
Oc1ccc(Cl)cc1CNCC1CCCO1 (configuration not stated) | . | . | . | . | . | . | / | / | / | /
CCc1ccc(CN2CCCC(C(=O)Nc3ccccc3-c3ccc(OC)cc3)C2)o1 (configuration not stated) | / | . | / | . | / | . | / | / | / | /
Nc1ccc(N2CCCCC2)c(Cl)c1 | . | . | . | . | . | . | / | / | / | /
Cc1cccc(N2C(=O)CC(SC(=Nc3ccccc3)Nc3ccccc3)C2=O)c1 (configuration not stated) | . | . | . | . | . | . | / | / | / | /
COc1ccc(OCC(=O)Nc2ccccc2C(=O)N2CCOCC2)cc1 | . | . | 59.6 | . | . | . | . | . | . | .
COc1ccc(-n2cc(CNCCc3nc(C)cc(C)n3)c(-c3ccccc3Cl)n2)cc1 | . | . | . | . | . | . | / | / | / | /
O=C(Nc1ccc(F)cc1)NC1CCN(Cc2nnnn2Cc2ccco2)CC1 | . | . | . | . | 83.2 | . | . | . | . | .
Cc1c(Cl)cccc1N(CC(=O)NC(C)c1ccccc1)S(C)(=O)=O (configuration not stated) | / | . | / | . | / | . | / | / | / | /
CN(C)c1ccc(NC(=O)CN2CCc3ccccc3C2)cc1 | / | . | / | . | / | . | / | / | / | /
CC1(C)CC[C@@]23CC[C@]4(C)[C@@](OC2=O)(C3C1)[C@H]1O[C@H]1C1[C@@]2(C)CC[C@H](O)C(C)(C)C2CC[C@]14C (some centres not stated) | / | . | / | . | / | . | / | / | / | /
CCOC(=O)CNC(=S)N(Cc1ccccc1)Cc1ccccc1F | . | . | . | . | . | . | / | / | / | /

Bioassay records deposited in PubChem by several laboratories.
